Laboratory results from ChEMBL document CHEMBL1134791, “2- and 3-substituted 1,4-naphthoquinone derivatives as subversive substrates of trypanothione reductase and lipoamide dehydrogenase from Trypanosoma cruzi: synthesis and correlation between redox cycling activities and in vitro cytotoxicity” (J Med Chem, 2001).

Legend:
Trypanosoma cruzi = assay: In vitro antiparasitic activity against Trypanosoma cruzi was tested by sigmoidal regression analysis; type: functional; details: read-out: ED50 (the source's name)
Procedure, shortened: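 Mouse peritoneal macrophages (female CD1, starch-elicited, harvested 24 h) infected with L. donovani amastigotes (strain MHOM/ET/67/L82, hamster spleen) or T. cruzi Y-strain trypomastigotes (5:1, from MDCK overlay). Infected cells exposed to a 3-fold dilution series in quadruplicate for 5 days (L. donovani) or 3 days (T. cruzi). Giemsa-stained slides scored for % macrophages cleared of amastigotes versus untreated cultures. ED50 by sigmoidal regression.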

Trypanothione reductase = Trypanothione reductase (Trypanosoma cruzi, UniProt P28593); assay: Inhibitory activity against Trypanosoma cruzi trypanothione disulfide reductase, assay in presence of 57 uM T(S)2.
Procedure, shortened: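 Assay contained 250 µM NADPH, 57 µM T(S)₂, inhibitor at 0.3–50 µM and 1% DMSO final. Started with enzyme; NADPH loss followed at 340 nm. IC50 in duplicate.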

Trypanosoma brucei [1] = assay: In vitro antiparasitic activity against Trypanosoma brucei was tested by sigmoidal regression analysis; type: functional; details: read-out: ED50 (the source's name)
Procedure, shortened: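 T. b. brucei S427 bloodstream trypomastigotes at 2 × 10⁵/mL in HMI-18 medium, in triplicate, with a 3-fold dilution series starting at 30 µM. Incubated 3 days at 37 °C in 5% CO₂. Pentamidine served as positive control. Viability read by tetrazolium colorimetric assay on day 3. ED50 by sigmoidal regression.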

[2] = Compound dose toxic against macrophages of Trypanosoma cruzi; type: ADME
Procedure, shortened: (§1)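 Starch-induced peritoneal macrophages from female CD1 mice, 4 × 10⁵/mL in RPMI-1640, infected 5:1 with T. cruzi Y-strain trypomastigotes from MDCK overlay. Drug in 3-fold dilution series, quadruplicate, 3 days. Slides methanol-fixed and Giemsa-stained.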

[3] = Compound dose toxic against mouse peritoneal macrophages infected with Leishmania donovani; type: ADME
Procedure, shortened: (§2)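 Starch-induced peritoneal macrophages from female CD1 mice, 4 × 10⁵/mL in RPMI-1640, infected with L. donovani (MHOM/ET/67/L82) amastigotes from hamster spleen. Drug in 3-fold dilution series, quadruplicate, 5 days. Giemsa-stained slides.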

[4] = Compound dose toxic against mouse peritoneal macrophages infected with Leishmania donovani (100% inhibition); type: ADME; procedure, shortened: as §2
[5] = Compound dose toxic against macrophages of Trypanosoma cruzi (100% inhibition); type: ADME; procedure, shortened: as §1
Trypanosoma brucei [6] = assay: In vitro antiparasitic activity against Trypanosoma brucei was tested by sigmoidal regression analysis; details: read-out: ED50 (the source's name)
[7] = Compound dose toxic against mouse peritoneal macrophages infected with Leishmania donovani (100 % inhibition); type: ADME; procedure, shortened: as §2
[8] = Compound dose toxic against macrophages of Trypanosoma cruzi (100 % inhibition); type: ADME; procedure, shortened: as §1

Chain of Trypanothione reductase (P28593 whole entry): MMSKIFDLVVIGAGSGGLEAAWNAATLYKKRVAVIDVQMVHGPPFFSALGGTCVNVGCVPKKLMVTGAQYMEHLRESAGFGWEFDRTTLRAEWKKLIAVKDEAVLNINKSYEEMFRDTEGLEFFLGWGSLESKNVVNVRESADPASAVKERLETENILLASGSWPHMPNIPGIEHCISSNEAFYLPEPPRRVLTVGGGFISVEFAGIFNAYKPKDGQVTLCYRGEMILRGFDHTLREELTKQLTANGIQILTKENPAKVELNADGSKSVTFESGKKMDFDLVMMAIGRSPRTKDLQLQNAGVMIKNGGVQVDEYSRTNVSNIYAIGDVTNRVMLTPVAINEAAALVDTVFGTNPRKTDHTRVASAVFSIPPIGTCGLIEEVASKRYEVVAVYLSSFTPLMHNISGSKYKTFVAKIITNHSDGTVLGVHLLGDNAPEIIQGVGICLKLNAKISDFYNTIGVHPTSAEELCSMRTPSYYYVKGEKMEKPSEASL

EC50 (Trypanosoma cruzi) [µM]	IC50 (Trypanothione reductase) [µM]	SMILES	EC50 (Trypanosoma brucei [1]) [µM]	Toxic dose [2] [µM]	other results
17	> 50	CC1=C(CCCCCC(=O)O)C(=O)c2ccccc2C1=O	5.3	–	–
> 49	11	CC1=C(CCCC(=O)NCCCNCCCNC(=O)CCCC2=C(C)C(=O)c3ccccc3C2=O)C(=O)c2ccccc2C1=O	27	–	–
46	> 50	CC1=C(CCC(=O)O)C(=O)c2c(O)cccc2C1=O	> 11	–	–
> 48	17.5	CN1CCN(C(=O)CCCC2=C(CCCC(=O)N3CCN(C)CC3)C(=O)c3c(O)cccc3C2=O)CC1	31.4	–	–
> 6.2	> 57	CC1=C(O)c2ccccc2C(=O)/C1=N\CCCN1CCN(C)CC1	> 12.5	–	–
11.4	1.6	CC1=C(CCCCCC(=O)NCCCN2CCN(CCCNC(=O)CCCCCC3=C(C)C(=O)c4cccc(O)c4C3=O)CC2)C(=O)c2c(O)cccc2C1=O	> 1.3	–	–
50	32	CC1=C(CCCC(=O)NCCCN2CCN(C)CC2)C(=O)c2c(O)cccc2C1=O	23	–	–
9	1.4	CC1=C(CCCCC(=O)NCCCCNCCCNC(=O)CCCCC2=C(C)C(=O)c3ccccc3C2=O)C(=O)c2ccccc2C1=O	4.4	–	–
59	11	CN1CCN(CCCNC(=O)CCCC2=C(CCCC(=O)NCCCN3CCN(C)CC3)C(=O)c3c(O)cccc3C2=O)CC1	259	–	–
13.8	> 50	CC1=C(CCCNC(=O)OC(C)(C)C)C(=O)c2ccccc2C1=O	> 3	–	–
> 84	42	CC1=C(CCCC(=O)N2CCN(C)CC2)C(=O)c2c(O)cccc2C1=O	52	–	–
44	2.6	CC1=C(CCC(=O)NCCCN2CCN(CCCNC(=O)CCC3=C(C)C(=O)c4cccc(O)c4C3=O)CC2)C(=O)c2c(O)cccc2C1=O	–	–	EC50 (Trypanosoma brucei [6]): 30.3 µM
> 48	4	CC1=C(CCCC(=O)NCCCCNCCCNC(=O)CCCC2=C(C)C(=O)c3ccccc3C2=O)C(=O)c2ccccc2C1=O	26.6	–	–
3.5	> 25	CC1=C(CCNC(=O)OC(C)(C)C)C(=O)c2c(O)cccc2C1=O	0.6	–	–
11	3.1	CC1=C(CCCCCC(=O)NCCCN2CCN(CCCNC(=O)CCCCCC3=C(C)C(=O)c4ccccc4C3=O)CC2)C(=O)c2ccccc2C1=O	5.7	–	–
40	3.7	CC1=C(CCC(=O)NCCCN2CCN(CCCNC(=O)CCC3=C(C)C(=O)c4ccccc4C3=O)CC2)C(=O)c2ccccc2C1=O	3.2	–	–
–	–	CC1=CC(=O)c2ccccc2C1=O [MENADIONE]	–	10	Toxic dose [3]: 30 µM
–	–	CC1=CC(=O)c2c(O)cccc2C1=O [PLUMBAGIN]	1.5	–	Toxic dose [7]: 3 µM; Toxic dose [8]: 10 µM

SMILES	EC50 (Trypanosoma cruzi) [µM]	IC50 (Trypanothione reductase) [µM]	EC50 (Trypanosoma brucei [1]) [µM]	Toxic dose [2] [µM]	other results
CC1=C(NCCCNCCC/N=C2/C(=O)c3ccccc3C(O)=C2C)C(=O)c2ccccc2C1=O	–	9	> 12.5	10	–
CC1=C(NCCCNCCCCNCCCNC2=C(C)C(=O)c3ccccc3C2=O)C(=O)c2ccccc2C1=O	–	6.5	> 1	1	Toxic dose [3]: 30 µM
CC1=C(NCCCNCCCN)C(=O)c2c(O)cccc2C1=O	–	57	> 12.5	1	–
CC1=C(NCCCCN)C(=O)c2ccccc2C1=O	–	> 57	> 12.5	3	–
CC1=C(NCCCNCCCCNCCCN)C(=O)c2c(O)cccc2C1=O	–	28	> 30	1	–
CC1=C(NCCCN2CCN(CCCNC3=C(C)C(=O)c4ccccc4C3=O)CC2)C(=O)c2ccccc2C1=O	–	10	> 12.5	30	–
CN1CCN(CCCNC(=O)CCCCCC2=C(CCCCCC(=O)NCCCN3CCN(C)CC3)C(=O)c3c(O)cccc3C2=O)CC1	–	0.8	10.1	30	Toxic dose [3]: 10 µM
CC1=C(CCC(=O)NCCCN2CCN(C)CC2)C(=O)c2ccccc2C1=O	–	38	> 10	30	–
CC1=C(NCCCNCCCCNCCCN)C(=O)c2ccccc2C1=O	–	28	30	1	Toxic dose [3]: 30 µM
CN1CCN(C(=O)CCCCCC2=C(CCCCCC(=O)N3CCN(C)CC3)C(=O)c3c(O)cccc3C2=O)CC1	–	2.9	13.1	3	Toxic dose [3]: 3 µM
CC1=C(O)c2cccc(O)c2C(=O)/C1=N\CCCN1CCN(C)CC1	–	> 57	> 12.5	–	Toxic dose [4]: 30 µM; Toxic dose [5]: 10 µM
CC1=C(NCCCN2CCN(CCCN)CC2)C(=O)c2c(O)cccc2C1=O	–	39	> 3	3	Toxic dose [3]: 30 µM
CN1CCN(C(=O)CCCCC2=C(CCCCC(=O)N3CCN(C)CC3)C(=O)c3c(O)cccc3C2=O)CC1	–	5.9	> 56	10	Toxic dose [3]: 3 µM
CC1=C(CCC(=O)NCCCN2CCN(C)CC2)C(=O)c2c(O)cccc2C1=O	–	16	> 10	10	–
